Reference: ChEMBL document CHEMBL1143310, “Design, synthesis, and biological evaluation of fluorinated analogues of salicylihalamide” (J Med Chem, 2009)
The source made the active and inactive calls. The rule behind the calls is not given here.

Columns and labels:
[1] = tested on: COS-7; experiment: Inhibition of V-ATPase activity in african green monkey COS7 cells assessed as increase in luminal pH of lysosomes at 1 uM after 5 hrs by fluorescent microscopy; assay type: cell-based; details: Chlorocebus aethiops
How it was run: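 COS-7 cells grown in DMEM with 10% FCS at 37 °C in 5% CO2 on poly-L-lysine coverslips overnight. Compound added at 1 µM final for 5 h at 37 °C. Cells then loaded 1 min with LysoSensor Green DND-189 (1 µM final) and washed with HBSS. Lysosomal fluorescence imaged by microscopy with a cooled CCD camera. Duplicate experiments.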

[2] = Inhibition of proton transport activity of V-ATPase in pig adrenal chromaffin granule membrane by fluorescent quenching measurement; parameters: species or system Sus scrofa
How it was run: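 Porcine adrenal chromaffin granule membranes (50 µg protein) in 0.3 M sucrose, 40 mM KCl, 5 mM tricine, pH 8.0, with ACMA and valinomycin, preincubated 10 min at 37 °C. Compound added in DMSO (0.1% final), 3 min at 37 °C. MgATP added for 2 min, then FCCP. ACMA fluorescence quenching read. Activity taken as % of DMSO control, in triplicate with SD. IC50 derived graphically from log-concentration plots.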

[3] = Cytotoxicity against human NCI60 cells; assay type: functional
[4] = Cytotoxicity against human melanoma cells; assay type: functional; details: Melanoma cell
[5] = Inhibition of V-ATPase activity in bovine […] chromaffin granule membrane; parameters: species or system Bos taurus
[6] = Cytotoxicity against african green monkey COS7 cells at 1 uM after 5 hrs by trypan blue exclusion test; assay type: cell-based; details: chlorocebus aethiops, cos-7, 5 h
How it was run: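 COS-7 cells were cultured on poly-L-lysine coverslips and exposed to compound at 1 µM final for 5 h at 37 °C. Intact or treated cells were soaked in PBS with 0.3% trypan blue. Viability was judged by dye exclusion under bright-field and phase-contrast microscopy.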

Structure (SMILES) | Activity [1] | IC50 [2] [nM] | GI50 [3] [nM] | GI50 [4] [nM] | IC50 [5] [nM] | Activity [6]
CC/C=C\C=C/C(=O)N/C=C/C[C@H]1C[C@@H](O)[C@@H](C)C/C=C/Cc2ccc(F)c(O)c2C(=O)O1 [4-19F-SALICYLIHALAMIDE A] | Active | 2 |  |  |  | 
CC/C=C\C=C/C(=O)N/C=C\C[C@H]1C[C@@H](O)[C@@H](C)C/C=C/Cc2ccc(F)c(O)c2C(=O)O1 [4-19F-SALICYLIHALAMIDE B] | Active | 10 |  |  |  | 
CC/C=C\C=C/C(=O)N/C=C/C[C@H]1C[C@@H](O)[C@@H](C)C/C=C/Cc2cccc(O)c2C(=O)O1 [SALICYLIHALAMIDE A] | Active | < 1 | 15 | 7 | 1 | Non-toxic
CC/C=C\C=C/C(=O)N/C=C\C[C@H]1C[C@@H](O)[C@@H](C)C/C=C/Cc2cccc(O)c2C(=O)O1 [SALICYLIHALAMIDE B] | Active | 30 |  |  |  | Non-toxic
